Assay results: ChEMBL document CHEMBL2407056, “3-(Oxazolo[4,5-b]pyridin-2-yl)anilides as a novel class of potent inhibitors for the kinetoplastid Trypanosoma brucei, the causative agent for human African trypanosomiasis” (Eur J Med Chem, 2013)
≈ marks a conversion by molar mass, not a printed value.

How the values were obtained:
[1] = system: Trypanosoma brucei brucei; assay: Antitrypanosomal activity against Trypanosoma brucei brucei 427 bloodstream form after 48 hrs by Alamar blue assay; type: functional, organism-based; conditions: Trypanosoma brucei, 427, 48 h
Method in brief: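 Bloodstream parasites in 384-well plates, 24 h preincubation at 37 °C/5% CO2. DMSO dilutions diluted 1:21 in DMEM and added to give final 41.67 to 0.0004 µM; 48 h incubation. 70% Alamar Blue in HMI-9 + 10% FCS added, 2 h at 37 °C then 22 h at room temperature; read at ex 535/em 590 nm.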

[2] = Selectivity index, ratio of IC50 for HEK293 cells to IC50 for Trypanosoma brucei brucei 427 bloodstream form; type: toxicity, cell-based; conditions: human, read-out: Ratio IC50
Method in brief: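 HEK293 cells (55 µL of 72,727 cells/mL in DMEM + 10% FCS) in 384-well plates, 24 h at 37 °C/5% CO2. Drug diluted 1:21 from DMSO, final 83.34 to 0.0004 µM, 48 h. […] SI relative to T. b. brucei.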

[3] = Partition coefficient, log D of the compound at pH 7.4 by HPLC analysis; type: physicochemical; conditions: octanol/water
Method in brief: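 Chromatographic gradient HPLC: mobile phase 50 mM ammonium acetate pH 7.4 (or ammonium formate pH 3.0) with an acetonitrile gradient of 0–100% over 10 min; UV detection at 220 and 254 nm.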

[4] = Kinetic solubility of the compound in phosphate buffer at pH 6.5 by nephelometry; type: physicochemical; conditions: read-out: Kinetic_solubility
Method in brief: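 DMSO stocks spiked into pH 6.5 phosphate buffer or 0.01 M HCl (about pH 2.0), final DMSO 1% (v/v). Solubility range determined by nephelometry.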

[5] = Kinetic solubility of the compound in phosphate buffer at pH 2 by nephelometry; type: physicochemical; conditions: read-out: Kinetic_solubility
[6] = Intrinsic clearance in human liver microsomes at 1 uM after 60 mins by LC-MS analysis; type: ADME, Microsome; conditions: read-out: CLH
Method in brief: (§1)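 Compound at 1 µM final (1 in 500 dilution of stock) incubated at 37 °C with human liver microsomes in 0.1 M phosphate buffer pH 7.4, 0.4 mg/mL protein. First-order depletion rate from exponential decay fit used to derive in vitro CLint and half-life; predicted hepatic extraction ratio from scaled CLint with liver blood flow 20.7 mL/min/kg.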

[7] = Half life in human liver microsomes at 1 uM by LC-MS analysis; type: ADME, Microsome; method in brief: as §1
[8] = system: Trypanosoma brucei rhodesiense; assay: Antitrypanosomal activity against Trypanosoma brucei rhodesiense STIB 900 bloodstream form after 70 hrs by Alamar blue assay; type: functional, organism-based; conditions: STIB 900, 70 h
Method in brief: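 Bloodstream forms (4×10³/well) in MEM with 25 mM HEPES, extra glucose, non-essential amino acids, 0.2 mM 2-mercaptoethanol, 1 mM pyruvate and 15% heat-inactivated horse serum. Eleven 3-fold dilutions from 100 to 0.002 µg/mL, 70 h at 37 °C/5% CO2; Alamar Blue 2 h, fluorescence at ex 536/em 588 nm; IC50 by linear regression; melarsoprol control. SI relative to L6 cells.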

Leishmania donovani [9] = assay: Antimicrobial activity against Leishmania donovani amastigote form infected in mouse peritoneal macrophage after 96 hrs by Giemsa staining method; type: functional, organism-based
Method in brief: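 Mouse peritoneal macrophages (4×10⁴/well, RPMI 1640 + 10% heat-inactivated FBS) infected after 24 h with 1.2×10⁵ axenic amastigotes; free parasites removed at 4 h, drug dilutions added next day. After 96 h, methanol fixation and 10% Giemsa staining; infected and non-infected macrophages counted, % reduction in parasite burden vs controls, IC50 by linear regression; miltefosine control.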

Plasmodium falciparum = assay: Antimicrobial activity against Plasmodium falciparum NF54 infected in human RBC after 48 hrs by [3H]hypoxanthine incorporation assay; type: functional, organism-based
Method in brief: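 Erythrocytic stage, drug-sensitive strain, in hypoxanthine-free RPMI 1640 with HEPES, NaHCO3, neomycin, Albumax, human A+ red cells at 2.5% haematocrit, 0.3% parasitaemia. Eleven 3-fold dilutions from 100 to 0.002 µg/mL; 37 °C, 4% CO2/3% O2/93% N2. ³H-hypoxanthine added at 48 h, further 24 h, then harvested and scintillation-counted. IC50 by linear regression; chloroquine control.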

Trypanosoma cruzi = assay: Antitrypanosomal activity against Trypanosoma cruzi Tulahuen C2C4 amastigotes infected in rat L6 cells after 96 hrs by beta-galactosidase reporter gene assay; type: functional, organism-based; conditions: Tulahuen C2C4, L6, 96 h
Method in brief: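 L-6 cells (2000/well, RPMI 1640 + 10% FBS, 2 mM L-glutamine) infected after 24 h with 5000 LacZ-expressing trypomastigotes. At 48 h the medium was replaced with eleven 3-fold drug dilutions (100 to 0.002 µg/mL). After 96 h, CPRG/Nonidet substrate added, colour read at 540 nm after 2–6 h. IC50 by linear regression from sigmoidal curves; benznidazole control.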

L6 = assay: Cytotoxicity against rat L6 cells after 70 hrs by Alamar blue assay; type: cell-based; conditions: L6, 70 h
Method in brief: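 4000 L-6 cells per well in RPMI 1640 with L-glutamine and 10% FBS. Eleven 3-fold dilutions from 100 to 0.002 µg/mL for 70 h; Alamar Blue 2 h, fluorescence at ex 536/em 588 nm. IC50 by linear regression from sigmoidal curves; podophyllotoxin control.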

Leishmania donovani [10] = assay: Antimicrobial activity against Leishmania donovani MHOM/ET/67/L82 amastigote form after 70 hrs by Alamar blue assay; type: functional, organism-based; conditions: MHOM/ET/67/L82, 70 h
Method in brief: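 Axenic amastigotes grown at 37 °C in SM medium pH 5.4 with 10% heat-inactivated FBS, 5% CO2; 10⁵ parasites per well exposed to eleven 3-fold dilutions (100 to 0.002 µg/mL) for 70 h. Alamar Blue (resazurin) added for 2–4 h, fluorescence read at ex 536/em 588 nm. IC50 by linear regression from sigmoidal curves; miltefosine control.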

SMILES | IC50 [1] [nM] | selectivity ratio [2] | further results
COc1ccccc1C(=O)Nc1ccc(Cl)c(-c2nc3ncccc3o2)c1 | > 10000 |  | 
COc1cccc(C(=O)Nc2ccc(Cl)c(-c3nc4ncccc4o3)c2)c1 | > 10000 |  | 
O=C(Nc1ccc(Cl)c(-c2nc3ncccc3o2)c1)c1ccccn1 | 5700 | 15 | 
O=C(Nc1ccc(Cl)c(-c2nc3ncccc3o2)c1)c1ccncc1 | 3400 |  | 
COCC(=O)Nc1ccc(Cl)c(-c2nc3ncccc3o2)c1 | > 10000 |  | 
O=C(Nc1ccc(Cl)c(-c2nc3ncccc3o2)c1)c1cscn1 | 1800 | 39 | IC50 [8]: 1100 nM; IC50 (Leishmania donovani [9]): > 84000 nM; IC50 (Plasmodium falciparum): 7700 nM; IC50 (Trypanosoma cruzi): 2300 nM; IC50 (L6): 235000 nM; IC50 (Leishmania donovani [10]): 4800 nM
O=C(Nc1ccc(Cl)c(-c2nc3ncccc3o2)c1)c1cc[nH]n1 | > 10000 |  | 
O=C(Cn1ccnc1[N+](=O)[O-])NCc1ccccc1 [BENZNIDAZOLE] |  |  | EC50 (Trypanosoma cruzi): 1460 nM
CCN(CC)CCCC(C)Nc1ccnc2cc(Cl)ccc12 (configuration not stated) [CHLOROQUINE] |  |  | EC50 (Plasmodium falciparum): 6 nM
CCCCCCCCCCCCCCCCOP(=O)([O-])OCC[N+](C)(C)C [MILTEFOSINE] |  |  | EC50 (Leishmania donovani [9]): 1670 nM; EC50 (Leishmania donovani [10]): 490 nM
COc1cc([C@@H]2c3cc4c(cc3[C@H](O)[C@H]3COC(=O)[C@H]23)OCO4)cc(OC)c1OC [PODOFILOX] |  |  | EC50 (L6): 17 nM

More lines, main results first:

IC50 [1] [nM] | SMILES | selectivity ratio [2] | further results
> 10000 | O=C(Nc1ccc(Cl)c(-c2nc3ncccc3o2)c1)c1cccnc1 |  | 
170 | Cc1ccoc1C(=O)Nc1cccc(-c2nc3ncccc3o2)c1 | 115 | logD [3]: 2.9; solubility kinetic [4]: 3.1 µg/mL (≈ 9.71 µM); solubility kinetic [5]: 6.3 µg/mL (≈ 19.7 µM); microsomal CLint at 1 µM [6]: 181 µL/min/mg; half-life at 1 µM [7]: 10 min
2900 | O=C(Nc1cccc(-c2nc3ncccc3o2)c1)c1cnco1 | 29 | 
600 | O=C(Nc1cccc(-c2nc3ncccc3o2)c1)c1ccoc1 | 89 | 
1300 | O=C(Nc1cccc(-c2nc3ncccc3o2)c1)c1cscn1 | 63 | 
> 10000 | Cc1c(NC(=O)c2ccco2)cccc1-c1nc2ncccc2o1 |  | 
> 10000 | O=C(Nc1cccc(-c2nc3ncccc3o2)c1F)c1ccco1 |  | 
> 10000 | O=C(Nc1cccc(-c2nc3ncccc3o2)c1Cl)c1ccco1 |  | 
> 10000 | O=C(Nc1cc(-c2nc3ncccc3o2)ccn1)c1ccco1 |  | 
6300 | O=C(Nc1cc(-c2nc3ncccc3o2)ccc1F)c1ccco1 | 13 | 
> 10000 | O=C(Nc1cncc(-c2nc3ncccc3o2)c1)c1ccco1 |  | 
> 10000 | O=C(Nc1cc(F)cc(-c2nc3ncccc3o2)c1)c1ccco1 |  | 
650 | Cc1ccoc1C(=O)Nc1ccc(Cl)c(-c2nc3ncccc3o2)c1 | > 130 | 
3200 | O=C(Nc1ccc(Cl)c(-c2nc3ncccc3o2)c1)c1ccno1 |  | 
1500 | O=C(Nc1ccc(Cl)c(-c2nc3ncccc3o2)c1)c1cnco1 | > 45 | 
